What all share (type): functional
Experiment [1] relates to Rattus norvegicus. As to the kind of experiment: Antiallergic activity by rat passive cutaneous anaphylaxis (PCA) assay when administered per orally. The conditions noted are these: po. The gist of the method: (§1)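 Rats were passively sensitized intradermally with diluted reaginic anti-ovalbumin serum 24 h before challenge. Compound was suspended in 1% acacia and dosed by oral feeding needle at 1 mL/kg. After 20-30 min, rats were challenged with 0.02 mg ovalbumin in 0.5 mL 2% Evans Blue. Blued areas were measured 30 min after challenge. Six rats per dose; ED50 is 50% area reduction from control, with 95% confidence limits.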

The subject of experiment [2] is Rattus norvegicus. As to the kind of experiment: Antiallergic activity by rat passive cutaneous anaphylaxis (PCA) assay when administered per orally;value ranges between( 0.4-3.0.). The conditions noted are these: po. The gist of the method:
as §1

In experiment [3] the test system is Rattus norvegicus. Description: Antiallergic activity by rat passive cutaneous anaphylaxis (PCA) assay when administered iv;value ranges between (0.07-1.70). The gist of the method:
(§2)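 Male rats sensitized by id injection of diluted rat anti-ovalbumin reaginic serum (0.1 mL each side of shaved back). 24 h later, compound in saline was mixed with 5 mg ovalbumin in 0.5 mL 2% Evans Blue and given iv at 1 mL/kg. Blued-spot diameters were read 30 min later. Six rats per group; ED50 is 50% area reduction versus control, with 95% confidence limits.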

For experiment [4], the system named is Rattus norvegicus. Description: Antiallergic activity by rat passive cutaneous anaphylaxis (PCA) assay when administered per orally;value ranges between (0.4-0.8.). The conditions noted are these: po. The procedure, abridged:
as §1

The subject of experiment [5] is Rattus norvegicus. Description: antiallergic activity by rat passive cutaneous anaphylaxis (PCA) assay when administered iv. The procedure, abridged: as §2
For experiment [6], the system named is Rattus norvegicus. Description: Antiallergic activity by rat passive cutaneous anaphylaxis (PCA) assay when administered iv;value ranges between (0.07-0.4.). The procedure, abridged:
as §2

Experiment [7] has as its system Rattus norvegicus. Description: Antiallergic activity by rat passive cutaneous anaphylaxis (PCA) assay when administered per orally;value ranges between (0.15-0.94.). The settings on record: po. The gist of the method:
as §1

In experiment [8] the test system is Rattus norvegicus. Description: Antiallergic activity by rat passive cutaneous anaphylaxis (PCA) assay when administered iv;value ranges between (0.2-1.1). The gist of the method:
as §2

The test system of experiment [9] is Rattus norvegicus. Description: Antiallergic activity by rat passive cutaneous anaphylaxis (PCA) assay when administered per orally;value ranges between (1.0-4.8). The conditions noted are these: po. The procedure, abridged:
as §1

Experiment [10] concerns Rattus norvegicus. Description: Antiallergic activity by rat passive cutaneous anaphylaxis (PCA) assay when administered iv;value ranges between 0.23-2.24. The gist of the method: as §2
Experiment [11] deals with Rattus norvegicus. Description: Antiallergic activity by rat passive cutaneous anaphylaxis (PCA) assay when administered per orally;value ranges between (0.5-3.27). The conditions noted are these: po. The procedure, abridged: as §1
Experiment [12] concerns Rattus norvegicus. As to the kind of experiment: Antiallergic activity by rat passive cutaneous anaphylaxis (PCA) assay when administered iv;value ranges between (0.56-2.74). The gist of the method:
as §2

With `CCOC(=O)C(=O)Nc1nc(-c2ccc(-c3ccccc3)cc2O)cs1`, the ED50 in experiment [1] is > 10 mg/kg. On to `CCOC(=O)C(=O)Nc1nc(-c2ccc(OC)cc2OC)cs1`, for which the ED50 in experiment [1] was > 30 mg/kg. With `CCOC(=O)C(=O)Nc1nc(-c2cc(OC)c(O)c(OC)c2)cs1`, the ED50 in experiment [1] was ~10 mg/kg.

Consider `CN(C)c1cccc(-c2csc(NC(=O)C(=O)O)n2)c1.NCCO`, for which the ED50 in experiment [2] turned out to be 1.7 mg/kg; in experiment [3], 0.35 mg/kg. Turning to `NCCO.O=C(O)C(=O)Nc1nc(-c2ccncc2)cs1`, in experiment [1], the ED50 was > 3 mg/kg. Still for that read-out and setting: with `CCOC(=O)C(=O)Nc1nc(-c2ccc(OC)c(OC)c2)cs1` the figure was ~3 mg/kg; with `CC(=O)Nc1ccc(-c2csc(NC(=O)C(N)=O)n2)cc1`, > 10 mg/kg.

In experiment [4], `CCOc1ccc(-c2csc(NC(=O)C(=O)O)n2)cc1.NCCO` gave an ED50 of 0.54 mg/kg. For the compound `NCCO.O=C(O)C(=O)Nc1nc(-c2cccnc2)cs1`, the ED50 in [1] is > 10 mg/kg.

In the case of `Cc1cc(-c2csc(NC(=O)C(=O)O)n2)ccc1O.NCCO`, the ED50 in experiment [1] is ~1 mg/kg. In the case of `CCOC(=O)C(=O)Nc1nc(-c2ccc(OC)cc2O)cs1`, in [1], the ED50 was ~1 mg/kg. As to `NCCO.O=C(O)C(=O)Nc1nc(-c2ccc(O)c(O)c2)cs1`, the ED50 came out at 0.08 mg/kg in experiment [5] and 0.1 mg/kg in experiment [1].

For `COc1cc(OC)cc(-c2csc(NC(=O)C(=O)O)n2)c1`, the ED50 was ~0.1 mg/kg in experiment [5] and ~1 mg/kg in experiment [1]. On to `CCOC(=O)C(=O)Nc1nc(-c2cc(OC)ccc2OC)cs1`, for which the ED50 in experiment [1] is > 10 mg/kg. As for `CCOC(=O)C(=O)Nc1nc(-c2cc(OC)cc(OC)c2)cs1`, the ED50 in experiment [1] was ~10 mg/kg.

Consider `CC(=O)N1c2ccccc2Sc2ccc(-c3csc(NC(=O)C(=O)O)n3)cc21.NCCO`, for which, in [1], the 50% effective dose (ED50) is ~10 mg/kg. Still for that read-out and setting: to `CCCCOC(=O)C(=O)Nc1nc(-c2ccc(C(=O)OCC)cc2)cs1` belongs > 10 mg/kg; to `CCOC(=O)C(=O)Nc1nc(-c2ccc(O)c(O)c2)cs1`, 1.4 mg/kg; to `CCOC(=O)C(=O)Nc1nc(-c2ccc3c(c2)OCC(CN2CCCCC2)O3)cs1` (configuration not stated), > 10 mg/kg.

With `CCOC(=O)C(=O)Nc1nc(-c2ccc3c(c2)OCCO3)cs1`, in experiment [1], the ED50 was > 10 mg/kg. On to `CCCC(=O)Nc1ccc(-c2csc(NC(=O)C(=O)OCC)n2)cc1`, for which the ED50 in experiment [5] is < 0.3 mg/kg; in experiment [1] it was > 10 mg/kg. With `CC(=O)Nc1ccc(-c2csc(NC(=O)C(=O)O)n2)cc1`, the ED50 worked out at 0.16 mg/kg in [6] and 0.37 mg/kg in [7].

As to `CCOC(=O)C(=O)Nc1nc(-c2ccc3oc(C)c(C)c(=O)c3c2)cs1`, the ED50 in [1] is > 3 mg/kg.

On to `COc1ccc(-c2csc(NC(=O)C(=O)O)n2)c(OC)c1`, for which the ED50 in [8] is 0.39 mg/kg; in [1] it was > 10 mg/kg. For `CCOC(=O)C(=O)Nc1nc(-c2ccc(C(=O)OCC)cc2)cs1`, in experiment [1], the ED50 was > 10 mg/kg. Still for that read-out and setting: with `NCCO.O=C(O)C(=O)Nc1nc(-c2ccc(Sc3ccccc3)cc2)cs1` the figure was > 30 mg/kg. On the same count and under the same terms, to `CCOC(=O)C(=O)Nc1nc(-c2cccc(O)c2)cs1` belongs > 10 mg/kg.

As to `CCOC(=O)C(=O)Nc1nc(-c2ccc(O)c(C)c2)cs1`, in [9], the 50% effect level (ED50) was put at a dose of 2.2 mg/kg.

With `CCOC(=O)C(=O)Nc1nc(-c2ccccc2C(=O)OC)cs1`, in [1], the ED50 was > 10 mg/kg. Turning to `CC(=O)c1cc(-c2csc(NC(=O)C(=O)O)n2)ccc1O.NCCO.NCCO`, the ED50 in experiment [10] was 0.71 mg/kg; in experiment [1], ~1 mg/kg. For `NC(=O)C(=O)Nc1ccc(-c2csc(NC(=O)C(N)=O)n2)cc1`, the ED50 in experiment [1] was ~1 mg/kg.

For `CCOC(=O)C(=O)Nc1nc(-c2ccc(NC(=O)C(F)(F)F)cc2)cs1`, the ED50 in experiment [1] is ~1 mg/kg.

Turning to `CCOC(=O)C(=O)Nc1nc(-c2ccc(N(C)C)cc2)cs1`, the 50% effective dose (ED50) was ~0.3 mg/kg in [5] and ~1 mg/kg in experiment [1]. Turning to `COC(=O)C(=O)Nc1nc(-c2ccc(OC)c(OC)c2)cs1`, in experiment [11], the ED50 stood at 1.2 mg/kg.

`Cc1cc(O)ccc1-c1csc(NC(=O)C(=O)O)n1.NCCO`: the ED50 in experiment [5] was 1 mg/kg; in [1], > 10 mg/kg. For `NCCO.O=C(O)C(=O)Nc1nc(-c2ccc(Oc3ccccc3)cc2)cs1`, the ED50 in [1] is > 10 mg/kg. Compound `O=C([O-])c1cc(=O)c2c(OCC(O)COc3cccc4oc(C(=O)[O-])cc(=O)c34)cccc2o1.[Na+].[Na+]` [CROMOLYN SODIUM] yielded an ED50 in [12] of 1.24 mg/kg. Turning to `CCOC(=O)C(=O)Nc1nc(-c2ccc(OC)cc2)cs1` [TIOXAMAST], the ED50 in [1] is ~10 mg/kg.

Source of the values: ChEMBL document CHEMBL1122270, “N-(4-substituted-thiazolyl)oxamic acid derivatives, a new series of potent, orally active antiallergy agents” (1983).
